What was measured:
[1] = target: CDK8/Cyclin C (Homo sapiens, UniProt P49336); assay: Inhibition of CDK8/cyclin C (unknown origin) using RBER-IRStide as substrate incubated for 60 mins in presence of [gamma33P]ATP by scintillation counting method; format: protein-complex assay
[2] = test system: MV4-11; assay: Growth inhibition of human MV4-11 cells after 72 hrs by resazurin staining based assay; format: functional
Summary of the method: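 MV4-11 leukaemia cells grown in medium with 10% FBS at 37 °C, 5% CO2. Growth was read by a 72-h resazurin viability assay. GI50 was obtained by nonlinear regression and reported as mean ± standard deviation of at least two replicates.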

Chain of CDK8/Cyclin C (P49336 whole entry): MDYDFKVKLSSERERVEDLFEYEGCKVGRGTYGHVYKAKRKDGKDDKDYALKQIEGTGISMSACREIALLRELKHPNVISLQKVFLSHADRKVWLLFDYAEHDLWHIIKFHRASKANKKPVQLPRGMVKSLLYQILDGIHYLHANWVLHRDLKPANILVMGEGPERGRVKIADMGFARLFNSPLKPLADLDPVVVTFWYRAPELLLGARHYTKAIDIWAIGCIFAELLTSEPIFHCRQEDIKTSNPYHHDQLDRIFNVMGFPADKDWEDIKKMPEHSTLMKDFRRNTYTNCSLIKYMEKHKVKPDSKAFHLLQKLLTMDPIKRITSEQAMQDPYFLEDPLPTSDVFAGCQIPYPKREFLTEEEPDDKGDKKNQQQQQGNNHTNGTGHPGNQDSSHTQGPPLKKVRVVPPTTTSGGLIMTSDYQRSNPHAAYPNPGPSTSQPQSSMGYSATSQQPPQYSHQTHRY
Chain of CDK8/Cyclin C (P24863 whole entry, further chain): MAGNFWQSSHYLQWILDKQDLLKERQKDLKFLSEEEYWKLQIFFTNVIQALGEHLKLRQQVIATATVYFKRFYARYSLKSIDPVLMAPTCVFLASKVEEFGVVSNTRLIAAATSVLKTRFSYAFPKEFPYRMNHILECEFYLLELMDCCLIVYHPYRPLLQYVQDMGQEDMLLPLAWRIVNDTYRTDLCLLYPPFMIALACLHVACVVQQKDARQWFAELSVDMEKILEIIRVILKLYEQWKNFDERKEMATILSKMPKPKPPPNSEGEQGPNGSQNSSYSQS

O=C1NCCC12CCN(c1c(Cl)cncc1-c1cccc3ccncc13)CC2
Ki [1]: 3140 nM | GI50 [2]: 64200 nM

O=C1NCCC12CCN(c1c(Cl)cncc1-c1cnn(Cc3ccccc3)c1)CC2
Ki [1]: 346 nM | GI50 [2]: 5340 nM

O=C1NCCC12CCN(c1c(Cl)cncc1-c1c[nH]c3ncccc13)CC2
Ki [1]: 50 nM | GI50 [2]: 7820 nM

O=C1NCCC12CCN(c1c(Cl)cncc1-c1cccc3c1sc1ccccc13)CC2
Ki [1]: 24 nM | GI50 [2]: 6350 nM

COc1ccc(-c2cncc(Cl)c2N2CCC3(CCNC3=O)CC2)c2ccccc12
Ki [1]: 26 nM | GI50 [2]: 33200 nM

CC(C)(C)OC(=O)N1CCC(n2cc(-c3cncc(Cl)c3N3CCC4(CCNC4=O)CC3)cn2)CC1
Ki [1]: 700 nM | GI50 [2]: 12200 nM

Cc1ccc(-c2cncc(Cl)c2N2CCC3(CCNC3=O)CC2)c2ccccc12
Ki [1]: 22 nM | GI50 [2]: 710 nM

O=C1NCCC12CCN(c1c(Cl)cncc1-c1cn(S(=O)(=O)c3ccccc3)c3ncccc13)CC2
Ki [1]: 1300 nM | GI50 [2]: 40200 nM

Cn1ncc2c(-c3cncc(Cl)c3N3CCC4(CCNC4=O)CC3)cccc21
Ki [1]: 458 nM | GI50 [2]: 27700 nM

O=C1NCCC12CCN(c1c(Cl)cncc1-c1cccc3c1oc1ccccc13)CC2
Ki [1]: 16 nM | GI50 [2]: 6680 nM

Cn1c(-c2cncc(Cl)c2N2CCC3(CCNC3=O)CC2)cc2ccccc21
Ki [1]: 79 nM | GI50 [2]: 10100 nM

O=C1NCCC12CCN(c1c(Cl)cncc1-c1cc3ccccc3[nH]1)CC2
Ki [1]: 156 nM | GI50 [2]: 6840 nM

O=C1NCCC12CCN(c1c(Cl)cncc1-c1cccc3ncccc13)CC2
Ki [1]: 22 nM | GI50 [2]: 3650 nM

O=C1NCCC12CCN(c1c(Cl)cncc1-c1coc3ccccc13)CC2
Ki [1]: 48 nM | GI50 [2]: 29200 nM

O=C1NCCC12CCN(c1c(Cl)cncc1-c1ccnc3ccccc13)CC2
Ki [1]: 138 nM | GI50 [2]: 53500 nM

O=C1NCCC12CCN(c1c(Cl)cncc1-c1cccc3cccnc13)CC2
Ki [1]: 114 nM | GI50 [2]: 9150 nM
